# Screens: PubChem BioAssay, several laboratories
# Rows were chosen to be rich in hits. Some 1.8% of all compounds tested hit in one or more screens of this group.
# Casp6 inh – inhibitors of human caspase-6. P55212. purified caspase-6, Z-VEID-R110 cleavage fluorescence. inhibition, % at 12.5 µM. 350,000 compounds, 0.53% hits. AID 686996;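 active means mean inhibition across replicates at least about 35%, with every replicate also reaching that limit, limit read from the data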;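 further: 0% = median of neutral control wells and 100% = no fluorescence left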
# MBD2 DNA inh – MBD2-methylated oligo binding inhibition; TR-FRET, MBD2 binding to methylated oligonucleotide; inhibition, % at 4.4 µM; 370,000 compounds, 0.31% hits; AID 686964; in the data active means inhibition above about 13%
# Target sequence (Q9UBB5 whole entry, looked up): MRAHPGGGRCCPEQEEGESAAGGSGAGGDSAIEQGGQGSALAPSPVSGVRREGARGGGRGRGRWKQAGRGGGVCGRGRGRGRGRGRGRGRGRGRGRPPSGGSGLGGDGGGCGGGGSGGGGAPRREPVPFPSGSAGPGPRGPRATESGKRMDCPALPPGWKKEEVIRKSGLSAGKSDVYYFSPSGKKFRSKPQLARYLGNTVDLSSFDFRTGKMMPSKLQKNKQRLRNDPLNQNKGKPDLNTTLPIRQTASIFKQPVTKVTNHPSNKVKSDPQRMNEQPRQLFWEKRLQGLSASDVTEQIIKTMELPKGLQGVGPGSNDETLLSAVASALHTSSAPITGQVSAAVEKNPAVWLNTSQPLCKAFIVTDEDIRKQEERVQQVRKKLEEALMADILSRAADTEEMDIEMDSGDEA
# LEDGF integ inh – blocks HIV-1 LEDGF/p75-dependent DNA integration; TR-FRET IN-LEDGF/p75 DNA integration, Eu/Cy5; inhibition, % at 3.7 µM; 370,000 compounds, 0.64% hits;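 active means inhibition above the screen-wide mean plus 3 SD, cut at about 13% in these data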;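 further: signal is the Cy5 over europium emission ratio at 671 and 618 nm; 0% = plate median of compound wells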
# UHRF1 binding – human UHRF1 methylated DNA binding inhibitors. inhibition, % at 4.4 µM. 370,000 compounds, 0.75% hits. Q96T88. UHRF1 binding to methylated oligo, TR-FRET; in the data active means inhibition above about 21%;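 further: UHRF1 SRA domain binding a hemimethylated CpG hairpin DNA probe; 0% = median of test compound wells and 100% = reference inhibitor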
# NSD2 inh – blocks human histone methyltransferase NSD2; NSD2 peptide methylation, AlphaScreen, 120 min; O96028; 310,000 compounds, 0.54% hits; inhibition, % at 12.5 µM; AID 743445; in the data active means inhibition above about 50%
# TDP2 inh – TDP2 (human) inhibition, absorbance primary screen; inhibition, % at 12.8 µM; recombinant TDP2, T5PNP hydrolysis, p-nitrophenol absorbance 415 nm; O95551; AID 720702; 370,000 compounds, 0.34% hits;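 active means inhibition above the mean of all tested compounds plus 3 SD, set per campaign, cut at about 25% in these data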;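 further: 0% = DMSO with enzyme and 100% = buffer with substrate but no TDP2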
#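 Evaluation: % inhibition relative to enzyme-containing and enzyme-free wells. Material: recombinant human TDP2. Benchmarks: enzyme-free and DMSO wells. Timing: enzyme reaction with compound for 2 h at 37 °C. Compound dosing: 12.8 µM only. Measured by: p-Nitrophenol epi absorbance. Reagent: T5PNP substrate at 5 mM, a TopII-DNA adduct mimic. Replication: single well per compound.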
# IN multimer up – HIV-1 integrase multimerization activation, counter-screen; shares compounds with LEDGF integ inh; TR-FRET HIV-1 integrase multimerization, biochemical; activation, % at 7.7 µM; 2,000 compounds, 17% hits; AID 1053131; in the data active means activation above about 8.9%
# TR-FRET interf – counter-screen for LEDGF/p75 integration inhibitors: TR-FRET optical interference; inhibition, % at 7.7 µM; TR-FRET optical interference counterscreen, HIV-1 IN multimerization; shares compounds with LEDGF integ inh; AID 1053135; 2,000 tested, under 10 active;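 active means inhibition above the mean over all tested compounds plus 3 SD, which no compound reached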;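 further: 0% = integrase with antibodies and DMSO and 100% = antibodies without integrase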
# LEDGF integ conf – LEDGF/p75-dependent HIV-1 integration inhibition, confirmation. shares compounds with LEDGF integ inh. TR-FRET LEDGF/p75-dependent HIV-1 integration, biochemical. inhibition, % at 3.7 µM. 2,000 compounds, 36% hits; in the data active means inhibition above about 14%
# Alpha artifact – counter-screen for NSD2 inhibitors: AlphaScreen artifacts. shares compounds with NSD2 inh. AlphaScreen artifact counterscreen, preloaded methylated H4 peptide. AC35, µM (top dose mostly 10 µM), inactives show top-dose activity change, negative = signal loss. 1,500 compounds, 9.4% hits. AID 1053174; call rule not given here
# * hit, by the source's call; . = no result shown.
SMILES,Casp6 inh,MBD2 DNA inh,LEDGF integ inh,UHRF1 binding,NSD2 inh,TDP2 inh,Alpha artifact,others
CCN(CC)CCCN1C(=O)C(=O)/C(=C(/O)c2cc(C)ccc2C)C1c1cccnc1 (stereo not drawn),.,4,-3,1,2,-3,.,
O=C1c2cc(O)c(O)cc2OC(c2ccc(O)c(O)c2)C1O (stereo not drawn),55*,2,49*,1,68*,-3,-11%,IN multimer up=15*;TR-FRET interf=-75;LEDGF integ conf=55*
O=[N+]([O-])c1ccc(Sc2cccc[n+]2[O-])c2nonc12,62*,-7,0,-3,129*,0,7.8µM*,
CSc1nnc(-c2ccco2)c(-c2ccco2)n1,48*,0,27*,18,114*,23,-8%,IN multimer up=5;TR-FRET interf=-26;LEDGF integ conf=45*
O=C(COC(=O)CSc1ccc(Br)cc1)NCc1ccco1,-47,1,2,-3,1,10,.,
COc1cc(/C=N/Nc2ccc(C(=O)O)cc2)cc(OC)c1OC,9,3,3,-3,1,13,.,
COc1cc(/C=C(\C#N)C(N)=O)ccc1OCc1c(C)no[n+]1[O-],1,-1,3,2,-2,-10,.,
CNC[C@H]1Oc2ccc(NC(=O)NC(C)C)cc2CC(=O)N([C@H](C)CO)C[C@@H]1C,0,.,.,.,.,.,.,
COc1ccc(/C=N/NC(=O)c2nn(-c3ccccc3)c(=O)c3c(N)scc23)cc1,.,-2,17*,12,100*,20,-10%,IN multimer up=6;TR-FRET interf=-23;LEDGF integ conf=17*
COc1cccc(=O)c2c(C)n(-c3ccc(C(=O)O)cc3)c(C)c12,26,3,17*,16,79*,19,-8%,IN multimer up=4;TR-FRET interf=-14;LEDGF integ conf=23*
O=C(COC(=O)c1ccc(O)cc1)NC(=O)NCc1ccccc1,-2,-1,0,1,-1,-5,.,
CC(=O)Oc1cccc2c1C(=O)C1CC=CC(OC(C)=O)C1C2=O (stereo not drawn),7,-9,0,-11,69*,18,8µM*,
O=c1c2ccccc2nnn1CSc1nc2ccccc2c(=O)n1CCCO,-5,1,-9,3,52*,-9,1%,
Oc1cccc(/C=N/NC(=S)Nc2cccnc2)c1O,.,5,33*,-8,79*,2,-6%,IN multimer up=21*;TR-FRET interf=-106;LEDGF integ conf=30*
Cc1ccc(S(=O)(=O)Oc2ccccc2N2C(=O)C3C4CCC(C4)C3C2=O)cc1 (stereo not drawn),0,1,-4,0,-2,3,.,
CC(=O)OCC1=C(C(=O)O)N2C(=O)C(NC(=O)c3ccc(F)cc3)C2SC1 (stereo not drawn),4,1,0,-1,2,1,.,
C=CCn1c(SCC(=O)c2ccc(O)c(O)c2)nnc1-c1cccnc1,61*,6,16*,25*,72*,-7,-7%,IN multimer up=45*;TR-FRET interf=-161;LEDGF integ conf=60*
O=C1Nc2ccccc2/C1=N\N=C\c1ccc(O)c(O)c1,36*,-8,45*,-2,119*,-12,3µM*,IN multimer up=37*;TR-FRET interf=-132;LEDGF integ conf=81*
O=C(C1CC1)N1CCc2[nH]c3ccccc3c2C1,.,-4,0,-5,100*,0,-3%,
CC(NS(=O)(=O)c1ccc(Cl)cc1)C(=O)NCc1ccco1 (stereo not drawn),.,10,18*,25*,.,-15,.,IN multimer up=0;TR-FRET interf=2;LEDGF integ conf=-11
CCOC(=O)c1[nH]c(C)c(C(=O)OCC(=O)NCc2ccc(OC)cc2)c1C,-3,1,-1,9,4,-7,.,
